Shown are actives, neighbours in structure and some others; about 1.1% of the full set was active somewhere.
procasp3 activ: procaspase-3 (human) activation | activation, % at 8.5 µM | recombinant procaspase-3 D3A, Ac-DEVD-pNA absorbance 405 nm | actives 0.11% (n = 330,000);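 active = activation above the mean of all tested compounds plus 3 SD, cut at about 21% in these data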
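Evaluation: percent activation relative to control range; Material: Procaspase-3 D3A mutant, all three cleavage aspartates alanine; Compound: single dose, 8.5 µM nominal compound, 0.8% DMSO; Replication: one well per compound; Signal: absorbance at 405 nm, 0 and 120 min; Schedule: 1 h preincubation plus 2 h reaction at 25 °C.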
LYPLA1 inh: counter-screen for PME1 inhibitors: inhibitors of human LYPLA1. O75608. actives 0.16% (n = 320,000). recombinant LYPLA1, FP-Rh probe fluorescence polarization. inhibition, % at 5.9 µM. AID 2174;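 active = inhibition above the mean of all tested compounds plus 3 SD, set per campaign, cut at about 14% in these data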;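 note: inhibitors block serine hydrolase probe labeling of LYPLA1 so polarization falls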
Target sequence (O75608 whole entry, looked up): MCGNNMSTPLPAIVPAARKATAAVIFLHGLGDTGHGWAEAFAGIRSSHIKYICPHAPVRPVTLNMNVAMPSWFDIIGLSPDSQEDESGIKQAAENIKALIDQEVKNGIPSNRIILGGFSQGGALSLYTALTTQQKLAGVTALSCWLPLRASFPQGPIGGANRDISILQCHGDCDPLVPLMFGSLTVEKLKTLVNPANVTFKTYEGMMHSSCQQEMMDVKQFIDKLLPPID
PREPL inhibitor: human PREPL enzyme inhibition. actives 0.68% (n = 320,000). recombinant PREPL, fluorescence polarization activity-based probe. inhibition, % at 5.96 µM. Q4J6C6. AID 2751
proCasp7 act: activates human procaspase-7, counter-screen for procaspase-3 activators | recombinant procaspase-7, Ac-DEVD-pNA absorbance 405 nm; D23A/D198A/D206A triple mutant, cannot self-cleave; scale: DMSO 0, 5 µM enzyme 100 | activation, % at 8.5 µM | actives 0.093% (n = 330,000);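 active = percent activation above the screen-wide mean plus 3 SD, cut at about 25% in these data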
Target sequence (P55210 whole entry D23A/D198A/D206A): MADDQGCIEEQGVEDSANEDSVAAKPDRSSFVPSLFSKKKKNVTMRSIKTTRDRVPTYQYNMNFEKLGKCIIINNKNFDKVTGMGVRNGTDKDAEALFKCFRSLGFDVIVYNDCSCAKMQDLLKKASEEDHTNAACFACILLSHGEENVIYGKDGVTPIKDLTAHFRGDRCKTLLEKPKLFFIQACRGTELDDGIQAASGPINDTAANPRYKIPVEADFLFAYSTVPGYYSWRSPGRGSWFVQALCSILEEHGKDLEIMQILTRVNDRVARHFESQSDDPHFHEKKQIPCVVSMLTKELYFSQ
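Material: Procaspase-7 triple mutant (PC-7 D3A) | Quantity: 2 µM procaspase-7 mutant as dispensed | Reagent: DEVD-pNA substrate | Times: 1 h preincubation, 2 h reaction | Technique: 405 nm absorbance of p-nitroaniline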
LYPLA2 inh: LYPLA2 (human) inhibition in PME1 counter-screen. recombinant LYPLA2, FP-Rh probe fluorescence polarization. inhibition, % at 5.9 µM. actives 0.38% (n = 320,000). AID 2177;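 active = inhibition above the screen-wide mean plus 3 SD, limit set per campaign, cut at about 26% in these data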
PREPL confirm: human PREPL inhibition, confirmation | shares compounds with PREPL inhibitor | recombinant PREPL, fluorescence polarization activity probe | inhibition, % at 5.96 µM | actives 67% (n = 2,000) | AID 2803
Each line names hits and unclear results; the compound was inactive in the other large screens (follow-up assays come after a bar, where shown). Cut-off read from the data, not from the text of the source, unless noted: active = inhibition above about 43%; inactive = the rest.

CCn1c(SCC(=O)N(C)CC(=O)Nc2cccc(OC)c2)nnc1-c1ccco1	none
O=C1/C(=C/c2ccccc2F)SC(=S)N1CCC(=O)N1CCCCC1CCO (stereo not drawn)	PREPL inhibitor 46 | PREPL confirm 43
CCCCCCC(=O)N1C/C=C\C(c2ccc(OC)cc2)N(Cc2ccc(F)cc2)C(=O)[C@H]1Cc1ccccc1 (stereo partly drawn)	PREPL inhibitor 48 | PREPL confirm 44
COc1cccc(N2CCN(c3ncnc4c3[nH]c3ccccc34)CC2C)c1 (stereo not drawn)	PREPL inhibitor 46 | PREPL confirm 46
COC(=O)c1[nH]c2ccc(C)cc2c1NC(=O)CN1CCCc2ccccc21	PREPL inhibitor 48.7 | PREPL confirm 48.1
CC(C)(C)C(=O)N1CCN(C(=O)c2ccco2)CC1	none
N#Cc1ccc(CSc2nnc(-c3cccnc3)n2-c2ccccc2)cc1	PREPL inhibitor 46.0 | PREPL confirm inactive
COc1cccc(N2CCN(c3ncnc4c3[nH]c3ccc(F)cc34)CC2C)c1 (stereo not drawn)	PREPL inhibitor 49 | PREPL confirm 47
O=C(O/N=C(\c1ccccc1)c1ccncc1)c1ccccc1Cl	PREPL inhibitor 54 | PREPL confirm inactive
Cc1cc(C)c(S(=O)(=O)N2CCOC2CNC(=O)C(=O)NCCN2CCOCC2)c(C)c1 (stereo not drawn)	none
Cc1ccc(-n2c(-c3ccncc3)n[nH]c2=S)c(C)c1	none
Oc1nc(Nc2ccccc2)sc1/C=C1\C=Nc2ccccc21	PREPL inhibitor 58.8 | PREPL confirm 62.8
O=C1O[C@@H]([C@H](O)CO)C(O)=C1O	none
COCCCNC(=O)CN1C(=O)CSc2ncccc21	none
O=C(CN1CCCCC1)NC1CCc2cc3c(cc21)CCC3 (stereo not drawn)	none
Nc1nn(-c2ccccc2)c(N)c1N=Nc1cccc(F)c1	PREPL inhibitor 65 | PREPL confirm 60
O=C(NCCOc1ccccc1)c1ccc2c(c1)S(=O)(=O)c1cc(Cl)ccc1C2=O	PREPL inhibitor 43.5 (no result: LYPLA1 inh, LYPLA2 inh) | PREPL confirm inactive
COc1ccc(-n2nc3c(N4CCC(C(=O)NCC(C)c5ccccc5)CC4)nnc(C)c3c2C)cc1 (stereo not drawn)	PREPL inhibitor 49.7 | PREPL confirm inactive
N=C1/C(=C\c2ccc(OC(=O)c3ccccc3)cc2)C(=O)N=C2SC(N3CCOCC3)=NN12	PREPL inhibitor 61 | PREPL confirm inactive
O=C(Nc1cccc(S(=O)(=O)C(F)F)c1)c1ccc(S(=O)(=O)N2CCOCC2)cc1	none
Cc1ccc(CN2CCN(/N=C/c3ccc(O)c(O)c3)CC2)cc1	none
CCOC(=O)/C(C#N)=C\c1cc(C)n(-c2ccccc2)c1C	none
CCCCCCSc1ccc(-c2nc3cnccn3c2NCCCC)cc1	none (no result: LYPLA1 inh, LYPLA2 inh)
Cc1ccc(C)c(N2CCN(C(=S)Nc3ccc4nc(N5CCOCC5)cc(C)c4c3)CC2)c1	PREPL inhibitor 53.8 | PREPL confirm inactive
Cc1ccc(NC2=CC(=O)C(=O)c3ccccc32)c(C)c1	PREPL inhibitor 47 | PREPL confirm inactive
C=C1c2cccc(O)c2C(=O)C2C(=O)[C@]3(O)C(=O)C(C(N)=O)C(=O)[C@@H](N(C)C)[C@@H]3[C@@H](O)[C@H]12 (stereo partly drawn)	PREPL inhibitor 62 (no result: LYPLA1 inh, LYPLA2 inh) | PREPL confirm inactive
O=C(CSc1nnc2ccc(-c3ccccn3)nn12)Nc1ccccc1F	none
CC(=O)N1CCN(c2ccc(NCc3ccc(Br)o3)cc2)CC1	PREPL inhibitor 44 | PREPL confirm 45
CCN(C(=O)CSc1nc(C)nc2sc3c(c12)CCC3)C1CCS(=O)(=O)C1 (stereo not drawn)	PREPL inhibitor 54 (no result: LYPLA1 inh, LYPLA2 inh) | PREPL confirm inactive
CC(=O)N[C@@H](CC(=O)O)C(=O)O	none
Cc1cc[n+](CC(=O)c2ccc3c(c2)OCCO3)cc1	none
COc1ccc(N2CCN(C3CC(=O)N(Cc4ccccc4)C3=O)CC2)cc1 (stereo not drawn)	none
O=C(c1cccc(S(=O)(=O)NCc2ccccc2)c1)N1CCN(Cc2ccccc2)CC1	none
O=C1Nc2ccc([N+](=O)[O-])cc2OC1CCN1CCN(Cc2ccccc2)CC1 (stereo not drawn)	none
O=c1c(O)c(-c2cc(O)c(O)c(O)c2)oc2cc(O)cc(O)c12	PREPL inhibitor 90.0 | PREPL confirm 54.5
Cc1cccc(/C=N/NC(=O)CC(=O)NCCc2ccccc2)c1	none
Cc1ccn2c(-c3csc(NCc4ccccc4)n3)c(C)nc2c1	PREPL inhibitor 45.2 | PREPL confirm 44.5
CCCCC(=O)N1C/C=C\C(c2ccc(OC)cc2)N(Cc2ccc(F)cc2)C(=O)[C@H]1Cc1ccccc1 (stereo partly drawn)	none
COc1cccc(CCN2CCC(CNS(=O)(=O)c3cc(-c4cc(C)no4)ccc3OC)CC2)c1	none
Nc1[nH]n(-c2ccccc2)c(=O)c1N=Nc1ccc2c(c1)OCO2	PREPL inhibitor 45 | PREPL confirm 47
CN1C(=O)[C@H]2[C@@H](c3ccc(F)cc3)N3C(=O)c4ccccc4NC(=O)[C@@]3(C)[C@H]2C1=O	none
CCCCC1=CC2=C(c3ccco3)C(=O)C(C)(OC(=O)c3ccc(OC)cc3)C(=O)C2=CN1CCN1CCOCC1 (stereo not drawn)	PREPL inhibitor 59.5 | PREPL confirm 46.5
COc1ccccc1N1CCN(C(=S)Nc2ccc3nc(N4CCOCC4)cc(C)c3c2)CC1	none
O=C1CC(c2ccccc2)c2cc(O)ccc2O1 (stereo not drawn)	none
Cc1ccc2c(C)c(C(=O)NCC(C)(C)N3CCOCC3)oc2c1C	none
Nc1nn(-c2ccccc2)c(N)c1N=Nc1ccc2c(c1)OCO2	PREPL inhibitor 60 | PREPL confirm 60
O=C1NC(=S)N/C1=C\C=C\c1ccccc1	none
NC(=O)NC(=O)C(c1ccccc1)N1CCN(S(=O)(=O)Cc2ccccc2)CC1 (stereo not drawn)	none
CN(CC(=O)Nc1cccc(F)c1)CC(=O)Nc1cccc(S(=O)(=O)N2CCCCC2)c1	none
CN1C(C)(C)c2ccccc2OS1(=O)=O	none
O=C1/C(=C/c2cccc(Cl)c2)SC(=S)N1CCC(=O)N1CCCCC1CCO (stereo not drawn)	PREPL inhibitor 45 | PREPL confirm 44
COc1ccc(-n2c(C)cc(-c3csc(N)n3)c2C)cc1	PREPL inhibitor 43.3 | PREPL confirm inactive
O=C1[C@@H]2Cc3c([nH]c4ccccc34)CN2C(=O)CN1CCCO	none
Cc1nc2ccccn2c1-c1csc(NCc2ccco2)n1	none
O=C([O-])c1ccccc1-[n+]1c(-c2ccccc2)cc(-c2ccccc2)cc1-c1ccccc1	PREPL inhibitor 56 | PREPL confirm 46
COc1ccc(-c2csc(-n3ncc(-c4ccccn4)c3N)n2)cc1	none
